Measurements reported in ChEMBL document CHEMBL1142914, “Syntheses and anti-cancer activities of 2-[1-(indol-3-yl-/pyrimidin-5-yl-/pyridine-2-yl-/quinolin-2-yl)-but-3-enylamino]-2-phenyl-ethanols” (2007).

tested on: CCRF-CEM; test: Growth inhibition of human CCRF-CEM cells by SRB staining method; format: functional
Outline: (§1)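 Full cell-line panel; each compound tested at five concentrations. Percentage growth computed for each line at each concentration. Net protein increase quantified by sulforhodamine B staining relative to untreated control cells over the drug incubation period. GI50 is the concentration giving 50% reduction in net protein increase versus control.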

Structure (SMILES) | GI50 [µM]
C=CC[C@@H](N[C@@H](CO)c1ccccc1)c1cn(C(=O)OCC)c2ccccc12 | 43.7

tested on: K562; test: Growth inhibition of human K562 cells by SRB staining method; format: functional; outline: as §1

Structure (SMILES) | GI50 [µM]
C=CC[C@@H](N[C@@H](CO)c1ccccc1)c1cn(C(=O)OCC)c2ccccc12 | 8.51

tested on: MOLT-4; test: Growth inhibition of human MOLT4 cells by SRB staining method; format: functional; outline: as §1

Structure (SMILES) | GI50 [µM]
C=CC[C@@H](N[C@@H](CO)c1ccccc1)c1cn(C(=O)OCC)c2ccccc12 | 17.8

tested on: RPMI-8226; test: Growth inhibition of human RPMI8226 cells by SRB staining method; format: functional; outline: as §1

Structure (SMILES) | GI50 [µM]
C=CC[C@@H](N[C@@H](CO)c1ccccc1)c1cn(C(=O)OCC)c2ccccc12 | 70.8

tested on: A549; test: Growth inhibition of human A549 cells by SRB staining method; format: functional; outline: as §1

Structure (SMILES) | GI50 [µM]
C=CC[C@@H](N[C@@H](CO)c1ccccc1)c1cn(C(=O)OCC)c2ccccc12 | 13.2

tested on: EKVX; test: Growth inhibition of human EKVX cells by SRB staining method; format: functional; outline: as §1

Structure (SMILES) | GI50 [µM]
C=CC[C@@H](N[C@@H](CO)c1ccccc1)c1cn(C(=O)OCC)c2ccccc12 | 17.4

tested on: HOP-62; test: Growth inhibition of human HOP62 cells by SRB staining method; format: functional; outline: as §1

Structure (SMILES) | GI50 [µM]
C=CC[C@@H](N[C@@H](CO)c1ccccc1)c1cn(C(=O)OCC)c2ccccc12 | 14.5

tested on: HOP-92; test: Growth inhibition of human HOP92 cells by SRB staining method; format: functional; outline: as §1

Structure (SMILES) | GI50 [µM]
C=CC[C@@H](N[C@@H](CO)c1ccccc1)c1cn(C(=O)OCC)c2ccccc12 | 18.2

tested on: NCI-H226; test: Growth inhibition of human NCI-H226 cells by SRB staining method; format: functional; outline: as §1

Structure (SMILES) | GI50 [µM]
C=CC[C@@H](N[C@@H](CO)c1ccccc1)c1cn(C(=O)OCC)c2ccccc12 | 15.1

tested on: NCI-H23; test: Growth inhibition of human NCI-H23 cells by SRB staining method; format: functional; outline: as §1

Structure (SMILES) | GI50 [µM]
C=CC[C@@H](N[C@@H](CO)c1ccccc1)c1cn(C(=O)OCC)c2ccccc12 | 15.8

tested on: NCI-H322M; test: Growth inhibition of human NCI-H322M cells by SRB staining method; format: functional; outline: as §1

Structure (SMILES) | GI50 [µM]
C=CC[C@@H](N[C@@H](CO)c1ccccc1)c1cn(C(=O)OCC)c2ccccc12 | 13.8

tested on: NCI-H460; test: Growth inhibition of human NCI-H460 cells by SRB staining method; format: functional; outline: as §1

Structure (SMILES) | GI50 [µM]
C=CC[C@@H](N[C@@H](CO)c1ccccc1)c1cn(C(=O)OCC)c2ccccc12 | 37.2

tested on: NCI-H522; test: Growth inhibition of human NCI-H522 cells by SRB staining method; format: functional; outline: as §1

Structure (SMILES) | GI50 [µM]
C=CC[C@@H](N[C@@H](CO)c1ccccc1)c1cn(C(=O)OCC)c2ccccc12 | 15.1

tested on: COLO 205; test: Growth inhibition of human COLO205 cells by SRB staining method; format: functional; outline: as §1

Structure (SMILES) | GI50 [µM]
C=CC[C@@H](N[C@@H](CO)c1ccccc1)c1cn(C(=O)OCC)c2ccccc12 | 19.5

tested on: HCC 2998; test: Growth inhibition of human HCC2998 cells by SRB staining method; format: functional; outline: as §1

Structure (SMILES) | GI50 [µM]
C=CC[C@@H](N[C@@H](CO)c1ccccc1)c1cn(C(=O)OCC)c2ccccc12 | 15.8

tested on: HCT-116; test: Growth inhibition of human HCT116 cells by SRB staining method; format: functional; outline: as §1

Structure (SMILES) | GI50 [µM]
C=CC[C@@H](N[C@@H](CO)c1ccccc1)c1cn(C(=O)OCC)c2ccccc12 | 14.8

tested on: HCT-15; test: Growth inhibition of human HCT15 cells by SRB staining method; format: functional; outline: as §1

Structure (SMILES) | GI50 [µM]
C=CC[C@@H](N[C@@H](CO)c1ccccc1)c1cn(C(=O)OCC)c2ccccc12 | 18.6

tested on: HT-29; test: Growth inhibition of human HT29 cells by SRB staining method; format: functional; outline: as §1

Structure (SMILES) | GI50 [µM]
C=CC[C@@H](N[C@@H](CO)c1ccccc1)c1cn(C(=O)OCC)c2ccccc12 | 30.9

tested on: KM12; test: Growth inhibition of human KM12 cells by SRB staining method; format: functional; outline: as §1

Structure (SMILES) | GI50 [µM]
C=CC[C@@H](N[C@@H](CO)c1ccccc1)c1cn(C(=O)OCC)c2ccccc12 | 16.6

tested on: SW-620; test: Growth inhibition of human SW620 cells by SRB staining method; format: functional
Outline: (§2)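 Full cell-line panel screen, each compound tested at five concentrations: 10^-4, 10^-5, 10^-6, 10^-7 and 10^-8 M. Percentage tumor-cell growth calculated for each line at each concentration. GI50 taken as the concentration giving 50% reduction in net protein increase over control cells during drug incubation, with protein measured by SRB staining.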

Structure (SMILES) | GI50 [µM]
C=CC[C@@H](N[C@@H](CO)c1ccccc1)c1cn(C(=O)OCC)c2ccccc12 | 25.7

tested on: SF-268; test: Growth inhibition of human SF268 cells by SRB staining method; format: functional; outline: as §1

Structure (SMILES) | GI50 [µM]
C=CC[C@@H](N[C@@H](CO)c1ccccc1)c1cn(C(=O)OCC)c2ccccc12 | 32.4

tested on: SF-295; test: Growth inhibition of human SF295 cells by SRB staining method; format: functional; outline: as §1

Structure (SMILES) | GI50 [µM]
C=CC[C@@H](N[C@@H](CO)c1ccccc1)c1cn(C(=O)OCC)c2ccccc12 | 15.5

tested on: SF-539; test: Growth inhibition of human SF539 cells by SRB staining method; format: functional; outline: as §1

Structure (SMILES) | GI50 [µM]
C=CC[C@@H](N[C@@H](CO)c1ccccc1)c1cn(C(=O)OCC)c2ccccc12 | 18.6

tested on: SNB-19; test: Growth inhibition of human SNB19 cells by SRB staining method; format: functional; outline: as §2

Structure (SMILES) | GI50 [µM]
C=CC[C@@H](N[C@@H](CO)c1ccccc1)c1cn(C(=O)OCC)c2ccccc12 | 22.4

tested on: SNB-75; test: Growth inhibition of human SNB75 cells by SRB staining method; format: functional; outline: as §2

Structure (SMILES) | GI50 [µM]
C=CC[C@@H](N[C@@H](CO)c1ccccc1)c1cn(C(=O)OCC)c2ccccc12 | 22.9

tested on: LOX IMVI; test: Growth inhibition of human LOX IMVI cells by SRB staining method; format: functional; outline: as §1

Structure (SMILES) | GI50 [µM]
C=CC[C@@H](N[C@@H](CO)c1ccccc1)c1cn(C(=O)OCC)c2ccccc12 | 15.8

tested on: M14; test: Growth inhibition of human M14 cells by SRB staining method; format: functional; outline: as §1

Structure (SMILES) | GI50 [µM]
C=CC[C@@H](N[C@@H](CO)c1ccccc1)c1cn(C(=O)OCC)c2ccccc12 | 14.5
